Laboratory results from ChEMBL document CHEMBL1649395, “Synthesis and antibacterial activity of novel ketolides with 11,12-sulfur contained aryl alkyl side chains” (2011).
Values after ≈ are worked out from the molar mass of the structure shown.

Legend:
Assay type in all cases: functional
Staphylococcus aureus [1] = assay: Antibacterial activity against methicillin-susceptible Staphylococcus aureus ATCC 29213 by broth microdilution method
Method in brief: (§1)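 Strains were ATCC reference strains or clinical isolates from China's national antimicrobial resistance surveillance network (MOHNARIN). In vitro activity was measured by broth microdilution following NCCLS recommendations. Results are reported as minimum inhibitory concentration (MIC) in mg/L.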

Staphylococcus aureus [2] = assay: Antibacterial activity against methicillin-susceptible Staphylococcus aureus ANS46 by broth microdilution method; method in brief: as §1
[3] = tested on: Staphylococcus epidermidis; assay: Antibacterial activity against methicillin-susceptible Staphylococcus epidermidis 07C134 by broth microdilution method
Method in brief: (§2)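 Clinical isolates were supplied by China's Ministry of Health National Antimicrobial Resistance Investigation Net (MOHNARIN). Activity was reported as minimum inhibitory concentration (MIC), determined by broth microdilution following NCCLS recommendations.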

[4] = tested on: Staphylococcus epidermidis; assay: Antibacterial activity against methicillin-susceptible Staphylococcus epidermidis 07T202 by broth microdilution method; method in brief: as §1
[5] = tested on: Staphylococcus epidermidis; assay: Antibacterial activity against methicillin-resistant Staphylococcus epidermidis 07R066 by broth microdilution method; method in brief: as §2
[6] = tested on: Staphylococcus epidermidis; assay: Antibacterial activity against methicillin-resistant Staphylococcus epidermidis 07A066 by broth microdilution method; method in brief: as §2
Streptococcus pyogenes [7] = assay: Antibacterial activity against erythromycin-susceptible Streptococcus pyogenes 07U084 by broth microdilution method; method in brief: as §1
Streptococcus pyogenes [8] = assay: Antibacterial activity against erythromycin-susceptible Streptococcus pyogenes 07U086 by broth microdilution method; method in brief: as §1
Streptococcus pneumoniae [9] = assay: Antibacterial activity against erythromycin-susceptible Streptococcus pneumoniae ATCC 49619 by broth microdilution method; method in brief: as §1
Haemophilus influenzae [10] = assay: Antibacterial activity against erythromycin-susceptible Haemophilus influenzae ATCC 49247 by broth microdilution method; method in brief: as §1
Haemophilus influenzae [11] = assay: Antibacterial activity against erythromycin-susceptible Haemophilus influenzae 07O114 by broth microdilution method; method in brief: as §1
Haemophilus influenzae [12] = assay: Antibacterial activity against erythromycin-susceptible Haemophilus influenzae 07O339 by broth microdilution method; method in brief: as §1
Haemophilus influenzae [13] = assay: Antibacterial activity against erythromycin-susceptible Haemophilus influenzae 07O394 by broth microdilution method; method in brief: as §1
Streptococcus pneumoniae [14] = assay: Antibacterial activity against erythromycin-susceptible Streptococcus pneumoniae 07H252 by broth microdilution method; method in brief: as §1
Streptococcus pyogenes [15] = assay: Antibacterial activity against erythromycin-resistant Streptococcus pyogenes 03-233 by broth microdilution method; method in brief: as §2
Streptococcus pyogenes [16] = assay: Antibacterial activity against erythromycin-resistant Streptococcus pyogenes 01-533 by broth microdilution method; method in brief: as §2
Streptococcus pneumoniae [17] = assay: Antibacterial activity against erythromycin-resistant Streptococcus pneumoniae 07D201 by broth microdilution method; method in brief: as §2
Streptococcus pneumoniae [18] = assay: Antibacterial activity against erythromycin-resistant Streptococcus pneumoniae 07P390 by broth microdilution method; method in brief: as §2

Compound | MIC (Staphylococcus aureus [1]) | MIC (Staphylococcus aureus [2]) | MIC [3] | MIC [4] | MIC [5] | MIC [6] | MIC (Streptococcus pyogenes [7]) | MIC (Streptococcus pyogenes [8]) | MIC (Streptococcus pneumoniae [9]) | MIC (Haemophilus influenzae [10]) | MIC (Haemophilus influenzae [11]) | MIC (Haemophilus influenzae [12]) | MIC (Haemophilus influenzae [13]) | MIC (Streptococcus pneumoniae [14]) | MIC (Streptococcus pyogenes [15]) | MIC (Streptococcus pyogenes [16]) | MIC (Streptococcus pneumoniae [17]) | MIC (Streptococcus pneumoniae [18])
CC[C@H]1OC(=O)[C@H](C)C(=O)[C@H](C)[C@@H](O[C@@H]2O[C@H](C)C[C@H](N(C)C)[C@H]2O)[C@@](C)(OC)C[C@@H](C)C(=O)[C@H](C)[C@H]2N(CCCSc3nc4ccccc4[nH]3)C(=O)O[C@]12C | 0.125 µg/mL (≈ 0.156 µM) | > 16 µg/mL | 0.062 µg/mL (≈ 0.0772 µM) | > 16 µg/mL | 0.062 µg/mL (≈ 0.0772 µM) | 0.125 µg/mL (≈ 0.156 µM) | 0.016 µg/mL (≈ 0.0199 µM) | 0.016 µg/mL (≈ 0.0199 µM) | 0.016 µg/mL (≈ 0.0199 µM) | 4 µg/mL (≈ 4.98 µM) | 2 µg/mL (≈ 2.49 µM) | 2 µg/mL (≈ 2.49 µM) | 2 µg/mL (≈ 2.49 µM) | – | – | – | – | –
CC[C@H]1OC(=O)[C@H](C)C(=O)[C@H](C)[C@@H](O[C@@H]2O[C@H](C)C[C@H](N(C)C)[C@H]2O)[C@@](C)(OC)C[C@@H](C)C(=O)[C@H](C)[C@H]2N(CCCSc3nc(-c4ccccc4)cs3)C(=O)O[C@]12C | 0.5 µg/mL (≈ 0.591 µM) | 32 µg/mL (≈ 37.8 µM) | 0.5 µg/mL (≈ 0.591 µM) | 32 µg/mL (≈ 37.8 µM) | 0.5 µg/mL (≈ 0.591 µM) | 0.5 µg/mL (≈ 0.591 µM) | 0.25 µg/mL (≈ 0.295 µM) | 0.25 µg/mL (≈ 0.295 µM) | 0.25 µg/mL (≈ 0.295 µM) | 16 µg/mL (≈ 18.9 µM) | 32 µg/mL (≈ 37.8 µM) | 32 µg/mL (≈ 37.8 µM) | 32 µg/mL (≈ 37.8 µM) | 0.5 µg/mL (≈ 0.591 µM) | 32 µg/mL (≈ 37.8 µM) | 1 µg/mL (≈ 1.18 µM) | 8 µg/mL (≈ 9.45 µM) | 0.25 µg/mL (≈ 0.295 µM)
CC[C@H]1OC(=O)[C@H](C)C(=O)[C@H](C)[C@@H](O[C@@H]2O[C@H](C)C[C@H](N(C)C)[C@H]2O)[C@@](C)(OC)C[C@@H](C)C(=O)[C@H](C)[C@H]2N(CCCSc3nccc(C)n3)C(=O)O[C@]12C | 0.5 µg/mL (≈ 0.642 µM) | > 32 µg/mL | 0.25 µg/mL (≈ 0.321 µM) | > 32 µg/mL | 0.25 µg/mL (≈ 0.321 µM) | 0.5 µg/mL (≈ 0.642 µM) | 0.125 µg/mL (≈ 0.16 µM) | 0.125 µg/mL (≈ 0.16 µM) | 0.062 µg/mL (≈ 0.0796 µM) | 8 µg/mL (≈ 10.3 µM) | 8 µg/mL (≈ 10.3 µM) | 8 µg/mL (≈ 10.3 µM) | 8 µg/mL (≈ 10.3 µM) | 8 µg/mL (≈ 10.3 µM) | 2 µg/mL (≈ 2.57 µM) | 2 µg/mL (≈ 2.57 µM) | > 32 µg/mL | 0.25 µg/mL (≈ 0.321 µM)
CC[C@H]1OC(=O)[C@H](C)[C@@H](O[C@H]2C[C@@](C)(OC)[C@@H](O)[C@H](C)O2)[C@H](C)[C@@H](O[C@@H]2O[C@H](C)C[C@H](N(C)C)[C@H]2O)[C@](C)(OC)C[C@@H](C)C(=O)[C@H](C)[C@@H](O)[C@]1(C)O [CLARITHROMYCIN] | 0.25 µg/mL (≈ 0.334 µM) | > 32 µg/mL | 0.25 µg/mL (≈ 0.334 µM) | > 32 µg/mL | 0.125 µg/mL (≈ 0.167 µM) | 8 µg/mL (≈ 10.7 µM) | 0.031 µg/mL (≈ 0.0414 µM) | 0.031 µg/mL (≈ 0.0414 µM) | 0.031 µg/mL (≈ 0.0414 µM) | 4 µg/mL (≈ 5.35 µM) | 4 µg/mL (≈ 5.35 µM) | 8 µg/mL (≈ 10.7 µM) | 8 µg/mL (≈ 10.7 µM) | 0.062 µg/mL (≈ 0.0829 µM) | > 32 µg/mL | 2 µg/mL (≈ 2.67 µM) | > 32 µg/mL | 2 µg/mL (≈ 2.67 µM)
CC[C@H]1OC(=O)[C@H](C)C(=O)[C@H](C)[C@@H](O[C@@H]2O[C@H](C)C[C@H](N(C)C)[C@H]2O)[C@@](C)(OC)C[C@@H](C)C(=O)/C(C)=C/[C@]1(C)OC(=O)NCCCSc1nc2cc([N+](=O)[O-])ccc2[nH]1 | 1 µg/mL (≈ 1.18 µM) | > 16 µg/mL | 1 µg/mL (≈ 1.18 µM) | > 16 µg/mL | 1 µg/mL (≈ 1.18 µM) | 1 µg/mL (≈ 1.18 µM) | 0.125 µg/mL (≈ 0.147 µM) | 0.125 µg/mL (≈ 0.147 µM) | 0.125 µg/mL (≈ 0.147 µM) | 16 µg/mL (≈ 18.9 µM) | 16 µg/mL (≈ 18.9 µM) | > 16 µg/mL | > 16 µg/mL | – | – | – | – | –
CC[C@H]1OC(=O)[C@H](C)C(=O)[C@H](C)[C@@H](O[C@@H]2O[C@H](C)C[C@H](N(C)C)[C@H]2O)[C@@](C)(OC)C[C@@H](C)C(=O)[C@H](C)[C@H]2N(CCCSc3nc(-c4cccnc4)c[nH]3)C(=O)O[C@]12C | 0.125 µg/mL (≈ 0.151 µM) | > 32 µg/mL | 0.125 µg/mL (≈ 0.151 µM) | 32 µg/mL (≈ 38.6 µM) | 0.125 µg/mL (≈ 0.151 µM) | 0.125 µg/mL (≈ 0.151 µM) | 0.031 µg/mL (≈ 0.0373 µM) | 0.031 µg/mL (≈ 0.0373 µM) | 0.062 µg/mL (≈ 0.0747 µM) | 2 µg/mL (≈ 2.41 µM) | 2 µg/mL (≈ 2.41 µM) | 2 µg/mL (≈ 2.41 µM) | 2 µg/mL (≈ 2.41 µM) | 0.25 µg/mL (≈ 0.301 µM) | 1 µg/mL (≈ 1.2 µM) | 0.125 µg/mL (≈ 0.151 µM) | 4 µg/mL (≈ 4.82 µM) | 0.031 µg/mL (≈ 0.0373 µM)
CC[C@H]1OC(=O)[C@H](C)C(=O)[C@H](C)[C@@H](O[C@@H]2O[C@H](C)C[C@H](N(C)C)[C@H]2O)[C@@](C)(OC)C[C@@H](C)C(=O)[C@H](C)[C@H]2N(CCCSc3nc(C)cc(C)n3)C(=O)O[C@]12C | 0.5 µg/mL (≈ 0.63 µM) | > 32 µg/mL | 0.5 µg/mL (≈ 0.63 µM) | > 32 µg/mL | 0.5 µg/mL (≈ 0.63 µM) | 0.5 µg/mL (≈ 0.63 µM) | 0.125 µg/mL (≈ 0.158 µM) | 0.125 µg/mL (≈ 0.158 µM) | 0.062 µg/mL (≈ 0.0782 µM) | 4 µg/mL (≈ 5.04 µM) | 8 µg/mL (≈ 10.1 µM) | 4 µg/mL (≈ 5.04 µM) | 8 µg/mL (≈ 10.1 µM) | 2 µg/mL (≈ 2.52 µM) | > 32 µg/mL | 2 µg/mL (≈ 2.52 µM) | > 32 µg/mL | 1 µg/mL (≈ 1.26 µM)
